The nature of assay [1]: hit retest on RPL19A-GFP reporter strain – cell-based, S. cerevisiae, flow cytometry, cherry picks, mother/daughter gates, confirmation (AID 2270;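 active = GFP response below 50% of the DMSO control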). Conditions: 3 h, at 10 µM, stronger effect = lower value, 100 = same GFP as DMSO wells.
The nature of assay [2]: yeast TOR pathway reporter LAP4-GFP change – cell-based, cherry picks, flow cytometry, mother/daughter gates, confirmation (AID 2271;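 active = GFP response above 150% of the DMSO control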;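 also: ratio of sample to DMSO plate mean so 100% equals DMSO level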). The conditions noted are these: S. cerevisiae LAP4-GFP strain, 3 h, at 10 µM, stronger effect = higher value, 100 means same as DMSO control. The gist of the method: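 System – GFP-fusion yeast strain · Amount – 0.2 OD600 cells · Buffer or medium – SC growth medium · Dosing – single test-compound dose, 10 µM final · Schedule – 3 h treatment at 30 °C with rotation · Detection – GFP by flow cytometry · Read-out – per-gate (all, mother, daughter) GFP response vs DMSO · Benchmarks – positive rapamycin (400 ng/mL), negative DMSO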

The nature of assay [3]: TOR pathway reporter MEP2-GFP, retest of hits – S. cerevisiae, flow cytometry GFP, cherry picks, confirmation (AID 2272;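 active = GFP response above 150% of the DMSO control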;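 also: ratio of well signal to plate DMSO mean so 100% equals DMSO level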). Conditions: S. cerevisiae MEP2-GFP strain, 3 h, at 10 µM, stronger effect = higher value. For orientation: A flow cytometer gives signals particle by particle.
Assay [4] is described as follows: yeast AGP1-GFP fluorescence change, single-dose – cell-based, flow cytometry, S. cerevisiae, cherry picks, confirmation (AID 2273).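 Also: median GFP channel fluorescence over the whole cell population gate.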 The conditions noted are these: S. cerevisiae AGP1-GFP strain, 3 h, at 10 µM.
Assay [5] is described as follows: TOR pathway CIT2 reporter hit retest – S. cerevisiae, GFP fusion, cherry picks, mother/daughter gates, confirmation (AID 2274). The conditions noted are these: S. cerevisiae CIT2-GFP strain, flow cytometry, 3 h, at 10 µM, stronger effect = higher value.
The mark [6] stands for this setting: measured here: daughter cell gate.
[7] abbreviates: measured here: mother cell gate.
Setting [8] is: measured here: daughter cell gate response.
Where [9] appears, read: measured here: mother cell gate response.

This passage reports GFP response vs DMSO, GFP response relative to DMSO and GFP response, % of DMSO results from PubChem BioAssay.

Structures are written as SMILES. Activity calls are given as the source filed them.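 The calls were made as follows, unless noted: active = GFP response above 150% of the DMSO level; inconclusive = fewer than 70 events counted for a yeast strain; inactive = the rest.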

For the compound `O=C(O)Cc1csc(-c2cccc(Oc3ccccc3)c2)n1`, the GFP response vs DMSO in assay [1] was 100% (inactive); in assay [1] (setting [6]), 97.8%; in assay [1] (setting [7]), 101%; in assay [3], 100% (inactive). For the same compound, the GFP response relative to DMSO was 105% (inactive) in assay [2], 98.7% in assay [2] (setting [8]) and 106% in assay [2] (setting [9]). The GFP response, % of DMSO in assay [4] is 95.4% (inactive); in assay [5] it was 93.9% (inactive); in assay [5] (setting [6]), 93.2%; in assay [5] (setting [7]) it was 93.4%.
As to `Cc1nonc1C(=O)N/N=C/c1ccc([N+](=O)[O-])o1`, the GFP response vs DMSO was 100% (inactive) in assay [1], 101% in assay [1] (setting [6]), 101% in assay [1] (setting [7]) and 105% (inactive) in assay [3]. In addition, the GFP response relative to DMSO in assay [2] was 111% (inactive); in assay [2] (setting [8]) it was 109%; in assay [2] (setting [9]), 113%. Further, the GFP response, % of DMSO in assay [4] was 106% (inactive); in assay [5] it was 105% (inactive); in assay [5] (setting [6]) it was 105%; in assay [5] (setting [7]), 104%.
On to `COc1cccc(-c2nnc(NC(=O)c3ccc(S(=O)(=O)N4CCOCC4)cc3)o2)c1`, for which the GFP response vs DMSO in assay [1] was 97.6% (inactive); in assay [1] (setting [6]), 97.8%; in assay [1] (setting [7]), 96.5%; in assay [3], 101% (inactive). The GFP response relative to DMSO in assay [2] is 97.7% (inactive); in assay [2] (setting [8]), 99%; in assay [2] (setting [9]), 97.4%. Further, the GFP response, % of DMSO was 100% (inactive) in assay [4], 100% (inactive) in assay [5], 99.3% in assay [5] (setting [6]) and 100% in assay [5] (setting [7]).
Consider `O=C(COc1ccccc1)NNC(=S)NC(=O)c1ccccc1`, for which the GFP response vs DMSO is 114% (inactive) in assay [1], 118% in assay [1] (setting [6]), 110% in assay [1] (setting [7]) and 127% (inactive) in assay [3]. The GFP response relative to DMSO in assay [2] is 171% (active); in assay [2] (setting [8]) it was 165%; in assay [2] (setting [9]), 166%. The GFP response, % of DMSO in assay [4] is 116% (inactive); in assay [5] it was 108% (inactive); in assay [5] (setting [6]), 121%; in assay [5] (setting [7]), 98.7%.
On to `Cc1noc(/C=C/c2cccnc2)c1[N+](=O)[O-]`, for which the GFP response vs DMSO in assay [1] was 105% (inactive); in assay [1] (setting [6]), 104%; in assay [1] (setting [7]), 103%; in assay [3] it was 104% (inactive). Further, the figures for the GFP response relative to DMSO in assay [2], in assay [2] (setting [8]) and in assay [2] (setting [9]) were 120% (inactive), 117% and 124%, respectively. In addition, the GFP response, % of DMSO in assay [4] was 92.4% (inactive); in assay [5], 92.6% (inactive); in assay [5] (setting [6]), 94.8%; in assay [5] (setting [7]), 89.1%.
With `O=C(O)CCc1ccc(-c2ccc(Br)cc2)o1`, the GFP response vs DMSO in assay [1] is 99.4% (inactive); in assay [1] (setting [6]), 92.2%; in assay [1] (setting [7]), 97%; in assay [3] it was 99% (inactive). Also, the values for the GFP response relative to DMSO in assay [2], in assay [2] (setting [8]) and in assay [2] (setting [9]) were 137% (inactive), 119% and 129%, respectively. Also, the GFP response, % of DMSO in assay [4] is 86.6% (inactive); in assay [5], 84.3% (inactive); in assay [5] (setting [6]), 81.2%; in assay [5] (setting [7]), 82.1%.
On to `COC(=O)Cc1csc(Nc2ccc(F)c(Cl)c2)n1`, for which the GFP response vs DMSO is 101% (inactive) in assay [1], 102% in assay [1] (setting [6]), 100% in assay [1] (setting [7]) and 95.7% (inactive) in assay [3]. The GFP response relative to DMSO in assay [2] is 97.4% (inactive); in assay [2] (setting [8]), 98.7%; in assay [2] (setting [9]), 98.3%. In addition, the GFP response, % of DMSO is 93.7% (inactive) in assay [4], 110% (inactive) in assay [5], 106% in assay [5] (setting [6]) and 107% in assay [5] (setting [7]).
Regarding `Cc1ccc(NC(=S)NCC23C=CC(O2)C2C(=O)N(c4ccc(C)cc4)C(=O)C23)cc1` (stereo unspecified), the GFP response vs DMSO in assay [1] is 102% (inactive); in assay [1] (setting [6]), 101%; in assay [1] (setting [7]) it was 102%; in assay [3], 104% (inactive). The GFP response relative to DMSO was 105% (inactive) in assay [2], 105% in assay [2] (setting [8]) and 106% in assay [2] (setting [9]). The GFP response, % of DMSO in assay [4] is 98.9% (inactive); in assay [5], 100% (inactive); in assay [5] (setting [6]), 98.1%; in assay [5] (setting [7]), 101%.
Turning to `O=[N+]([O-])c1ccc(N=Nc2c(Cl)cc(O)cc2Cl)cc1`, the GFP response vs DMSO in assay [1] is 91.9% (inactive); in assay [1] (setting [6]) it was 84.8%; in assay [1] (setting [7]) it was 85.2%; in assay [3] it was 112% (inactive). Besides, the GFP response relative to DMSO was 252% (active) in assay [2], 150% in assay [2] (setting [8]) and 230% in assay [2] (setting [9]). In addition, the GFP response, % of DMSO in assay [4] was 91.4% (inactive); in assay [5] it was 96.4% (inactive); in assay [5] (setting [6]), 96.4%; in assay [5] (setting [7]), 82.8%.
Consider `O=C1c2ccccc2C2=Nc3ccccc3SC(c3cccc(F)c3)C12` (stereo unspecified), for which the GFP response vs DMSO in assay [1] was 102% (inactive); in assay [1] (setting [6]), 98.4%; in assay [1] (setting [7]), 102%; in assay [3], 139% (inactive). Moreover, the GFP response relative to DMSO is 106% (inactive) in assay [2], 108% in assay [2] (setting [8]) and 102% in assay [2] (setting [9]). For the same compound, the GFP response, % of DMSO in assay [4] was 103% (inactive); in assay [5], 117% (inactive); in assay [5] (setting [6]), 106%; in assay [5] (setting [7]), 106%.
`Cc1ccc(N2C(=O)CC(Sc3ncn[nH]3)C2=O)cc1C` (stereo unspecified): the GFP response vs DMSO in assay [1] was 106% (inactive); in assay [1] (setting [6]), 111%; in assay [1] (setting [7]), 101%; in assay [3], 109% (inactive). The GFP response relative to DMSO in assay [2] is 137% (inactive); in assay [2] (setting [8]), 133%; in assay [2] (setting [9]), 140%. For the same compound, the GFP response, % of DMSO is 100% (inactive) in assay [4], 104% (inactive) in assay [5], 112% in assay [5] (setting [6]) and 97.3% in assay [5] (setting [7]).
Consider `CC(Oc1ccc(Br)cc1)C(=O)Nc1nc(-c2ccccn2)cs1` (stereo unspecified), for which the GFP response vs DMSO in assay [1] is 104% (inactive); in assay [1] (setting [6]) it was 95.9%; in assay [1] (setting [7]), 105%; in assay [3], 117% (inactive). Moreover, the GFP response relative to DMSO in assay [2] is 241% (active); in assay [2] (setting [8]), 184%; in assay [2] (setting [9]), 258%. Also, the GFP response, % of DMSO in assay [4] was 92.9% (inactive); in assay [5] it was 98.3% (inactive); in assay [5] (setting [6]), 97.2%; in assay [5] (setting [7]), 93.8%.
Regarding `CCSc1nnc(NC(=O)c2ccccn2)s1`, the GFP response vs DMSO in assay [1] was 101% (inactive); in assay [1] (setting [6]), 100%; in assay [1] (setting [7]), 99.8%; in assay [3] it was 122% (inactive). The GFP response relative to DMSO in assay [2] is 257% (active); in assay [2] (setting [8]), 223%; in assay [2] (setting [9]), 254%. The GFP response, % of DMSO is 93.8% (inactive) in assay [4], 97.8% (inactive) in assay [5], 104% in assay [5] (setting [6]) and 91% in assay [5] (setting [7]).
On to `O=[N+]([O-])c1ncccc1OCc1ccc(-c2ccccc2)cc1`, for which the GFP response vs DMSO in assay [1] was 101% (inactive); in assay [1] (setting [6]), 99.6%; in assay [1] (setting [7]), 98.8%; in assay [3] it was 160% (inactive). For the same compound, the GFP response relative to DMSO in assay [2] is 135% (inactive); in assay [2] (setting [8]), 138%; in assay [2] (setting [9]), 131%. For the same compound, the GFP response, % of DMSO in assay [4] is 104% (inactive); in assay [5] it was 123% (inactive); in assay [5] (setting [6]), 126%; in assay [5] (setting [7]), 114%.
As for `CCN(CC(=O)NC(C)(C)C)C(=O)COc1c(Cl)cc(Cl)c2ccc(C)nc12`, the GFP response vs DMSO was 100% (inactive) in assay [1], 101% in assay [1] (setting [6]), 99.7% in assay [1] (setting [7]) and 126% (inactive) in assay [3]. Also, the GFP response relative to DMSO is 127% (inactive) in assay [2], 121% in assay [2] (setting [8]) and 125% in assay [2] (setting [9]). Besides, the GFP response, % of DMSO in assay [4] is 102% (inactive); in assay [5] it was 108% (inactive); in assay [5] (setting [6]), 111%; in assay [5] (setting [7]), 100%.
For the compound `Cc1nn(C)cc1C(C)NC(=O)c1cc(COc2ccc(F)c(F)c2)on1` (stereo unspecified), the GFP response vs DMSO in assay [1] was 101% (inactive); in assay [1] (setting [6]), 100%; in assay [1] (setting [7]), 102%; in assay [3] it was 100% (inactive). Besides, the GFP response relative to DMSO in assay [2] was 93.8% (inactive); in assay [2] (setting [8]) it was 94.1%; in assay [2] (setting [9]) it was 96.2%. The GFP response, % of DMSO was 93.7% (inactive) in assay [4], 97.8% (inactive) in assay [5], 98.1% in assay [5] (setting [6]) and 97.7% in assay [5] (setting [7]).
